An excerpt weighted towards active compounds, which were near 2.4% of everything screened.
MPTP block: blocks calcium-induced mitochondrial swelling | inhibition, % at 10 µM | hit rate 1.4% among 360,000 | isolated mouse mitochondria, Ca2+ swelling absorbance, 30 min;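 active = inhibition of 50% or more, scaled per plate between neutral and stimulator controls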;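 also: 0% = DMSO wells given calcium and 100% = 1 mM EGTA wells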
NR2E3 ag-1: agonists of human nuclear receptor NR2E3; Q9Y5X4; GST-NR2E3/biotin-RetCOR TR-FRET, 1536-well; inhibition of corepressor binding, % at 4.78 µM; hit rate 0.12% among 320,000; AID 2300;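 active = percent inhibition above the cutoff of mean plus 3 SD of all tested compounds, set per screening campaign, cut at about 20% in these data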;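 also: 0% = DMSO wells and 100% = biotin wells as full block of FRET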
Target sequence (Q9Y5X4 whole entry, looked up): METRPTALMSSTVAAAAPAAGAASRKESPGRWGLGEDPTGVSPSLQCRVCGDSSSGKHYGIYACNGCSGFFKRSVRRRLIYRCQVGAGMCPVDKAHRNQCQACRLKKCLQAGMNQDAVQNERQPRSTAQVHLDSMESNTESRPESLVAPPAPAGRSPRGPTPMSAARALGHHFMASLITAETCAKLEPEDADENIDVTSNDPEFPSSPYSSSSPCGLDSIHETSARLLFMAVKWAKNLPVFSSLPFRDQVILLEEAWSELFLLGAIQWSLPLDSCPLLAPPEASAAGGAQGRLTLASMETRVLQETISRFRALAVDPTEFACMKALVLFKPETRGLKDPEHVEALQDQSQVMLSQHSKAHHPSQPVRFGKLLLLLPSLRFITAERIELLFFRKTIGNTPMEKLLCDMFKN
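system = GST-tagged NR2E3 plus biotinylated RetCOR corepressor | input = 1.35 nM GST-NR2E3 | also added = 7 nM biotin-RetCOR | schedule = 5 h incubation at 4 °C | measured by = TR-FRET with europium anti-GST and streptavidin-D2, 340 nm excitation | read-out = percent loss of FRET ratio relative to control wells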
697 NFkB inh: lowers PMA/ionomycin-induced NF-kB signal in 697 B cells | hit rate 0.33% among 330,000 | 697 B-cell NF-kB luciferase reporter, 16 h | inhibition, % at 4 µM | AID 435022; in the data active = inhibition above about 35%
aDG glyco up: alpha-DG glycosylation activation; activation, % at 10 µM; AID 624168; Pro5-aDG cells, alpha-DG glycosylation AlphaScreen (IIH6); 0% Pro5, 100% B10-LARGE cell signal; hit rate 0.22% among 360,000;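 active = activation of at least 8% versus controls, or a plate z-score of at least 8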;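 also: Pro5 are CHO cells carrying HIG-tagged alpha-DG that lacks glycosylation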
Jurkat NFkB inh: inhibitors of the PMA/ionomycin-induced NF-kB reporter in Jurkat cells; hit rate 0.53% among 330,000; PMA/ionomycin-induced NF-kB luciferase reporter, luminescence; inhibition, % at 4 µM; AID 435003; in the data active = inhibition above about 50%
NR2E3 ag-2: activates human NR2E3 receptor; Q9Y5X4; CHO-S Gal4-NCOR/VP16-NR2E3 two-hybrid, luciferase; inhibition of corepressor binding, % at 3.98 µM; hit rate 0.35% among 360,000; AID 602229;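 active = inhibition above the mean of all tested compounds plus 3 SD, cut at about 70% in these data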;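 also: 0% = DMSO with NR2E3 transfected cells and 100% = cells lacking NR2E3 construct; higher means lower luciferase signal from less NR2E3 corepressor binding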
697 NFkB conf: lowers PMA/ionomycin-induced NF-kB signal in 697 B cells. shares compounds with 697 NFkB inh. 697 B-cell NF-kB luciferase, 16 h. inhibition, % at 4 µM. hit rate 35% among 2,000; in the data active = inhibition mostly above about 28%, no sharp cut-off; inactive = mostly below about 22%
* = called active by the depositor; / = no result shown.

SMILES	MPTP block	NR2E3 ag-1	697 NFkB inh	aDG glyco up	Jurkat NFkB inh	NR2E3 ag-2	697 NFkB conf
CCOC1=C2[C@H](c3cccs3)N(S(=O)(=O)c3ccc(C)cc3)C[C@H]2n2c(=O)n(-c3ccccc3)c(=O)n2C1	-0.7	/	/	0.4	/	-6.9	/
COc1ccc(NC(=S)NCc2ccccc2)c(OC)c1	-0.6	3.4	42.8*	-0.2	-2.7	-6.1	29.9*
COc1ccc(N2CCN(S(=O)(=O)c3ccc4c(c3)NC(=O)CS4)CC2)cc1	-1.1	-1.5	-29.6	-0.1	6.8	-5.4	/
O=C1CC(c2ccc3c(c2)OCO3)c2cc3c(cc2N1)OCO3 (stereo not given)	-1.8	0.8	3.3	0.2	16.0	-53.1	/
CCCOc1ccc(NC(=O)C(=O)NCCCn2ccnc2)cc1	-0.5	1.2	56.0*	0.4	10.8	10.7	53.4*
Cc1ccc(-n2cc(CNCCn3nc(C)cc3C)c(-c3ccc(F)cc3)n2)cc1	13.3	-2.1	-34.5	1.4	8.8	-2.7	/
COc1ccc(-c2c[n+]3c(n2-c2ccccc2)SCC3)cc1	4.7	-2.4	18.1	-0.1	38.9	-25.9	/
NC(=O)N/N=C/c1ccccc1OC(=O)c1ccccc1Br	-1.2	-5.2	6.0	0.4	-8.7	7.5	/
Cc1[nH]c2ccc3ncccc3c2c1C	2.9	0.9	-27.7	0.3	-1.3	1.5	/
O=C(O)CCSc1ncnc2sc(-c3ccccc3)cc12	3.0	-1.3	80.7*	-0.1	21.7	31.2	62.5*
Cc1noc(C)c1COc1ccc(C(=O)OCC(=O)Nc2cccc(S(=O)(=O)N3CCOCC3)c2)cc1	-8.4	-3.1	38.8*	-0.1	5.4	5.3	-0.1
Cc1ccc(NC(=S)NCCC(c2ccccc2)c2ccccc2)c(C)c1	12.9	-1.7	15.7	1.5	9.5	36.0	/
O=C1C=C(CCc2ccccc2)CCC1	-1.7	/	/	-0.4	/	-3.6	/
COc1ccc(C(=O)Nc2ccccc2C(=O)N/N=C/c2cccc3ccccc23)cc1	9.5	3.2	-350.7	-0.5	-49.6	-41.1	-186.5
CC(C)c1ccc(/C=C2\SC(=S)N(CCC(=O)NCCCn3ccnc3)C2=O)cc1	-1.4	2.4	38.2*	3.0	-7.7	-6.0	37.8*
NNc1ccc2c(C(F)(F)F)cc(C(F)(F)F)nc2n1	-0.4	-0.5	13.7	-0.7	9.1	3.2	/
COc1ccc(NC(=O)C2CCN(c3cc(-c4ccccc4)nc4ncnn34)CC2)cc1OC	1.4	-3.7	40.1*	0.6	24.3	-10.1	8.2
CC=CC1OCC(CC)C(CCC)O1 (stereo not given)	-0.4	/	/	-0.1	/	16.4	/
COc1cc(/C=C/c2nc(N)nc(-c3ccccc3O)n2)cc(OC)c1OC	-0.4	-0.8	36.0*	3.8	47.5	14.3	20.9
CSc1nnc2sc3cc(C)ccc3n12	1.3	/	/	0.1	/	-39.5	/
COC(=O)c1[nH]c2ccc(C)cc2c1NC(=O)Nc1ccccc1OC	0.2	-0.1	35.7*	0.1	9.0	6.7	25.9*
CCN1C(=O)c2cccc3c(S(=O)(=O)NCC4CCCO4)ccc1c23 (stereo not given)	-0.1	3.7	37.5*	-0.3	1.1	-12.8	59.3*
CC1(C)O[C@@H]2C[C@H]3[C@@H]4CCC5=CC(=O)CC[C@]5(C)[C@@]4(F)[C@@H](O)C[C@]3(C)[C@]2(C(=O)CCl)O1	-0.3	-0.5	5.3	0.1	3.2	6.2	/
CS(=O)(=O)N1CCN(c2ccc(NC(=O)c3ccc(-c4ccc(Cl)cc4)o3)cc2)CC1	1.6	1.4	-1.8	-0.2	7.5	-17.3	/
CCOC(=O)C1CCN(CCC(=O)Nc2ccc(Br)c(C)c2)CC1	2.0	/	-18.9	0.3	-9.5	18.2	/
Cc1cc(-c2nc3ncccc3o2)ccc1NC(=S)NC(=O)c1ccco1	0.3	-55.1	-0.5	1.5	-7.4	-12.5	/
CCc1ccc(OCc2nc(-c3ccccn3)no2)c(Br)c1	-0.9	2.2	-352.4	0.1	-112.2	-147.5	-309.8

Screening results deposited in PubChem BioAssay by several laboratories.
